PAFAH1B3 inh – inhibitors of human PAFAH1B3 | Q15102 | 340,000 tested, 0.28% active | recombinant PAFAH1B3, FP-rhodamine probe, fluorescence polarization | inhibition, % at 3.39 µM;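 active = inhibition above the screen-wide average of all tested compounds plus 3 SD, cut at about 25% in these data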;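 note: 0% = enzyme with DMSO only and 100% = wells lacking PAFAH1B3 protein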
Target sequence (Q15102 whole entry, looked up): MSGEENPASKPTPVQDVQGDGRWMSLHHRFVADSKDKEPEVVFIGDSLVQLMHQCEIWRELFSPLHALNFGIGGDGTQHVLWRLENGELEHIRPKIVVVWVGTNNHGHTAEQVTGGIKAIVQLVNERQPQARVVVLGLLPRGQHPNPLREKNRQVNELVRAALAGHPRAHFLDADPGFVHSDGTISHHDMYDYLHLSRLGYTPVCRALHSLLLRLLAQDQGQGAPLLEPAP
VIM-2 inh – inhibitors of Pseudomonas aeruginosa VIM-2 metallo-beta-lactamase; inhibition, % at 5.6 µM; purified VIM-2, nitrocefin hydrolysis, epi-absorbance fluorescence; AID 1527; 290,000 tested, 0.89% active;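 active = inhibition above the mean of all tested compounds plus 3 SD, cutoff set per screening run, cut at about 7.5% in these data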;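 note: red hydrolysis product quenches plate fluorescence so inhibitors raise well fluorescence; 0% = enzyme with DMSO and 100% = DMSO without enzyme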
pPAFAH inh – inhibitors of human plasma PAF acetylhydrolase (pPAFAH). Q13093. recombinant pPAFAH, FP-rhodamine probe fluorescence polarization. inhibition, % at 3.39 µM. 330,000 tested, 1.5% active;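 active = inhibition above the mean inhibition across the screen plus 3 SD, cut at about 25% in these data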;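 note: inhibitors block binding of the rhodamine activity-based probe so polarization drops; 0% = enzyme with DMSO and 100% = wells lacking pPAFAH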
IMP-1 inh-1 – blocks Pseudomonas aeruginosa IMP-1 metallo-beta-lactamase | inhibition, % at 5.6 µM | AID 1556 | purified IMP-1, nitrocefin hydrolysis, epi-absorbance fluorescence | 290,000 tested, 0.45% active;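 active = inhibition above the mean plus 3 SD of all compounds in the same screening run, cut at about 4.5% in these data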;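 note: 0% = IMP-1 with DMSO and 100% = DMSO wells lacking enzyme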
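System: Purified recombinant IMP-1 metallo-beta-lactamase enzyme | Measured by: Fluorescence quenching readout, ex 480/em 530 nm | Replication: Singlicate | Incubation: 15 min preincubation plus 25 min reaction at 25 °C | Evaluation: Percent inhibition from optical density relative to buffer-blank wells | Benchmarks: DMSO with and without IMP-1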
PAFAH1B2 FP inh – PAFAH1B2 (human) inhibition; 340,000 tested, 1.2% active; recombinant PAFAH1B2, FP-rhodamine activity probe, fluorescence polarization; P68402; AID 492953; inhibition, % at 3.39 µM;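 active = inhibition above the mean of all tested compounds plus 3 SD, cut at about 24% in these data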;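 note: 0% = enzyme with DMSO and 100% = wells lacking PAFAH1B2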
PAFAH2 FP inh – PAFAH2 (human) inhibition; recombinant PAFAH2, FP-rhodamine activity probe, fluorescence polarization; AID 492956; inhibition, % at 3.39 µM; 340,000 tested, 0.99% active; Q99487;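 active = inhibition above the mean over all tested compounds plus 3 SD, cut at about 30% in these data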;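 note: inhibitors block probe labeling of enzyme so polarization drops; 0% = enzyme with DMSO and 100% = wells lacking PAFAH2 protein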
IMP-1 inh-2 – IMP-1 inhibition, counter-screen for VIM-2 inhibitors. purified IMP-1, nitrocefin hydrolysis, epi-absorbance fluorescence. inhibition, % at 5.6 µM. 1,300 tested, under 10 active. shares compounds with VIM-2 inh; call rule not given here;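 note: 0% = enzyme with vehicle and 100% = vehicle without enzyme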
VIM-2 FRET ctr – VIM-2 FRET inhibition, artifact counter-screen | shares compounds with VIM-2 inh | purified VIM-2, CCF2 FRET substrate hydrolysis | inhibition, % at 5.6 µM | 1,300 tested, 23% active;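 active = inhibition above the mean of all tested compounds plus 3 SD, cut at about 19% in these data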;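 note: 0% = VIM-2 plus DMSO and 100% = no enzyme wells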
TEM-1 counter – selectivity counter-screen for VIM-2 inhibitors: E. coli TEM-1 inhibitors; shares compounds with VIM-2 inh; Purified TEM-1, nitrocefin hydrolysis, epi-absorbance fluorescence; inhibition, % at 5.6 µM; 1,300 tested, 3% active;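 active = inhibition above that campaign's mean inhibition plus 3 SD, cut at about 0.46% in these data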;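 note: 0% = TEM-1 with DMSO and 100% = TEM-1 with 100 µM potassium clavulanate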
Target sequence (P62593 whole entry, looked up): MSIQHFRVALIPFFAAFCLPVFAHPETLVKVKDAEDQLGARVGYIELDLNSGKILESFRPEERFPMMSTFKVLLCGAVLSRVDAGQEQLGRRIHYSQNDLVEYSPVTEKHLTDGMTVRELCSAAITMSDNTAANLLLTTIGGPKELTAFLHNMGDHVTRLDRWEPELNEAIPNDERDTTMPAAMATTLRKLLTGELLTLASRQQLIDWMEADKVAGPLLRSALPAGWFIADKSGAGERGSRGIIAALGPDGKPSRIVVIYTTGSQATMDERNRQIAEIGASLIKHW
VIM-2 confirm 2 – confirmation of P. aeruginosa VIM-2 metallo-beta-lactamase inhibitors; shares compounds with VIM-2 inh; 1,300 tested, 96% active; inhibition, % at 5.6 µM; AID 2187; purified VIM-2, nitrocefin hydrolysis, epi-absorbance;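 active = inhibition of the VIM-2 beta-lactamase enzyme above about 11% from the earlier first-round screen, limit read from the data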;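 note: 0% = VIM-2 with DMSO and 100% = buffer wells without enzyme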
The depositor's hits bear a star; · = no result given. This is a sample that favours compounds with a hit; in the whole collection about 3.6% have one here.

SMILES	PAFAH1B3 inh	VIM-2 inh	pPAFAH inh	IMP-1 inh-1	PAFAH1B2 FP inh	PAFAH2 FP inh	IMP-1 inh-2	VIM-2 FRET ctr	TEM-1 counter	VIM-2 confirm 2
COc1cc(-c2nc3ccc(N4CCN(C)CC4)cc3[nH]2)cc(OC)c1OC	-6	13*	5	2	3	6	-4	0	-8	26*
CCn1c(SCC(=O)N2CCN(C)CC2)nc2c1c(=O)n(C)c(=O)n2C	12	55*	1	-2	2	-3	-4	-4	-5	63*
CCc1ccc(N2CC(C(=O)NC3CCCCC3C)CC2=O)cc1 (configuration not stated)	4	-4	1	-1	-3	-3	·	·	·	·
CCCCCCc1cc2cc(C(=O)OCC)c(=O)oc2cc1O	2	-1	-1	-2	4	8	·	·	·	·
COc1cnc(-c2ccccn2)nc1Oc1cccc(C(F)(F)F)c1	2	45*	10	-5	1	2	-5	-29	-5	60*
CN1C(=O)/C(=C2\SC(N3CCCCCC3)=NC2=O)c2ccccc21	3	13*	2	-3	1	2	-4	-7	-9	26*
CCOc1ccc(N2CC(C(=O)Nc3cccc(C(=O)NC4CC4)c3)CC2=O)cc1 (configuration not stated)	2	·	-10	·	3	1	·	·	·	·
S=c1[nH]nc(-c2ccco2)n1-c1cccc2ccccc12	4	19*	0	-7	1	2	-2	49*	-8	32*
CC(NS(=O)(=O)c1ccc2c(c1)C(=O)c1cc(S(=O)(=O)NC(C)C(=O)O)ccc1-2)C(=O)O (configuration not stated)	4	18*	10	-2	3	-2	-3	21*	-6	19*
COc1ccc(CNC(=O)COC(=O)/C=C/c2ccco2)cc1	0	-1	5	-2	-4	4	·	·	·	·
CNc1cc(C)c(C#N)c2nc3ccccc3n12	0	24*	7	-5	-1	10	-3	2	-7	35*
COc1cc(/C=N/N(CCO)C2=NS(=O)(=O)c3ccccc32)cc(OC)c1OC	-3	12*	1	-5	2	8	-3	-4	-6	21*
Cc1cc(OCCCn2ccnc2)ccc1[N+](=O)[O-]	2	28*	-4	-1	4	7	-2	-8	-6	39*
COc1ccc(C(=O)n2cc(C(=O)c3cc(C)ccc3O)cn2)cc1	-7	-3	5	-4	1	0	·	·	·	·
CSc1ccc(/C=C/C(=O)N2CCN(c3ccccn3)CC2)cc1	12	-2	9	-4	6	-2	·	·	·	·
CCOc1ccccc1C(=O)Nc1cccc(-c2ccc3nncn3n2)c1	-2	21*	-3	0	3	0	-3	1	-8	31*
O=C(C1=C(O)C(=O)N(Cc2cccnc2)C1c1ccccn1)c1cccs1 (configuration not stated)	3	16*	2	-4	4	0	-3	41*	-5	32*
C=CCNC(=S)N/N=C(\C)c1ccc(-n2ccnc2)cc1	17	66*	6	-1	3	-2	-3	-7	-8	80*
Cc1ccc(S(=O)(=O)NC(=O)c2cccc(Br)c2)cc1	12	-3	1	0	4	9	·	·	·	·
CC(C)C[C@@H](CNCC(=O)[C@H](C)NC(=O)c1[nH]cnc1C(=O)N[C@@H](C)CN)NC(=O)c1nc[nH]c1C(=O)N[C@@H](CC(=O)O)C(=O)O	12	·	·	·	6	-1	·	·	·	·
CC12CCC(=O)N1C(C(=O)OCc1c(Cl)cccc1Cl)CS2 (configuration not stated)	9	1	3	-1	1	-14	·	·	·	·
COc1ccc(-c2nn3c(-c4ccco4)nnc3s2)cc1OC	6	54*	7	0	1	6	-4	-9	-12	56*
COc1ccc(-n2c(=S)[nH]c3ccccc3c2=S)cc1	9	14*	-1	-2	-1	4	-3	27*	-5	19*
COc1ccccc1N(C)S(=O)(=O)c1ccc(C(=O)N2CCCC(C(F)(F)F)C2)cc1 (configuration not stated)	-1	·	1	·	2	3	·	·	·	·
O=C(O)C/C(=C\c1cc(Cl)c2c(c1)OCO2)c1nc2ccccc2s1	11	14*	14	1	6	19	0	40*	-5	23*
SMILES	PAFAH1B3 inh	VIM-2 inh	pPAFAH inh	IMP-1 inh-1	PAFAH1B2 FP inh	PAFAH2 FP inh	IMP-1 inh-2	VIM-2 FRET ctr	TEM-1 counter	VIM-2 confirm 2
Cc1ccc(-c2nc(S(=O)(=O)c3ccccc3)c(SCC(=O)NCC3CCCO3)o2)cc1 (configuration not stated)	-7	-3	7	-2	5	9	·	·	·	·
O=C(CNC(=O)c1n[nH]c2ccccc12)Nc1ccc(F)c(F)c1F	5	·	-1	·	-4	-4	·	·	·	·
COc1ccc(NC(=O)CS(=O)(=O)c2ccccc2Cl)cc1	13	-1	-3	1	4	-3	·	·	·	·
Cc1ccc2c(CN3CCOCC3)cc(=O)oc2c1C	6	0	0	-2	4	2	·	·	·	·
C=CC(C)(C)c1c2occc2c(O)c2ccc(=O)oc12	-3	·	2	·	9	1	·	·	·	·
CCN1CCN(c2ccc(N=Cc3ccccc3O)cc2)CC1	2	40*	1	-10	8	1	-8	-5	-6	28*
CCCCCCCn1c(=N)n(CC(=O)c2ccco2)c2ccccc21	-4	18*	1	-3	2	-9	-3	-1	-6	3
O=C(CNc1ccccc1F)Nc1cccc(S(=O)(=O)N2CCCCC2)c1	-9	·	·	·	-1	-8	·	·	·	·
Brc1ccc(CSc2ccc3nnc(-c4ccccn4)n3n2)cc1	3	25*	9	-3	0	3	-4	-4	-7	52*
CCOC(=O)c1cnc2c(Cl)c(Cl)ccc2c1N1CCN(C)CC1	3	15*	0	1	4	-2	-3	1	-9	24*
Cc1c(C)c2ccc(OCC(=O)NC3CCN(Cc4ccccc4)CC3)c(C)c2oc1=O	2	21*	-2	-2	2	-3	-3	0	-11	31*
Cc1cc(/C=C2/C(=N)N3C(c4ccccc4)=CSC3=NC2=O)c(C)n1-c1ccc(Cl)cc1	-7	·	·	·	-2	0	·	·	·	·
COc1ccc2c(c1)c(=O)c(C(=O)O)c(-c1ccc3c(c1)OCO3)n2C	0	40*	4	-1	2	9	-3	73*	-6	59*
COc1ccccc1/C=C/C1=NC(=C\C=C/c2ccccc2)/C(=O)O1	-5	0	12	0	-10	-7	·	·	·	·
